Measurements: PMC2756064 (Journal of medicinal chemistry, 2009)
One block for each compound: values may come before it. Square brackets hold non-standard residues; d marks the D form. Peptide text beside a SMILES is read from it. * marks the point of attachment. Hmp(2R,3S) = CC[C@H](C)[C@@H](O)C(=O)O; Sta = CC(C)C[C@H](N)[C@@H](O)CC(=O)O; NMe2Val = CC(C)[C@@H](C(=O)*)N(C)C; dNMeF = CN[C@H](Cc1ccccc1)C(=O)O; NMeQ = CN[C@@H](CCC(N)=O)C(=O)O; dHiv = CC(C)[C@@H](O)C(=O)O; Hiv = CC(C)[C@H](O)C(=O)O; Isovaleryl = CC(C)CC(=O)*

Columns and labels:
ADAM10 = molecular target: T1, ADAM10 (Homo sapiens, UniProt O14672); assay: Protease inhibition screen and IC50 assay, ADAM10; assay type: biochemical; conditions: 10 μM, panel of 59 proteases
T1 sequence (O14672 214-748): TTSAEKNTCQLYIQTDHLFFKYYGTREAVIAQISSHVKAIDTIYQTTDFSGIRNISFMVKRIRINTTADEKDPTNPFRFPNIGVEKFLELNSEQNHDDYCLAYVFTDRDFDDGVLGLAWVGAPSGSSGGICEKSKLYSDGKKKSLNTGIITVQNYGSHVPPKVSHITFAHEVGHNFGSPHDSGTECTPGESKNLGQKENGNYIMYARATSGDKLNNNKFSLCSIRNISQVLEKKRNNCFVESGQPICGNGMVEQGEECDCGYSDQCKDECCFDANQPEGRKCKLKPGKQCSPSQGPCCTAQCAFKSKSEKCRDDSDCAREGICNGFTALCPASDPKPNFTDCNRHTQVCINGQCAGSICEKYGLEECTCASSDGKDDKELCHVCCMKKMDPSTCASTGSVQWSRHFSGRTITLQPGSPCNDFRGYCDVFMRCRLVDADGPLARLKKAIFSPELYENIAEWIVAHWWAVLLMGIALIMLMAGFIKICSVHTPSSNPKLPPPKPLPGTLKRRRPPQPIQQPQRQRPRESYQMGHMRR

[1] = system: monocyte derived dendritic cells and CD4+ T cells (allogeneic); assay: Allogeneic mixed lymphocyte reaction; assay type: cell-based, human; conditions: allogeneic MLR
ADAM9 = molecular target: T2, ADAM9 (Homo sapiens, UniProt Q13443); assay: Protease inhibition screen and IC50 assay, ADAM9; assay type: biochemical; conditions: 10 μM, panel of 59 proteases
T2 sequence (Q13443 29-819): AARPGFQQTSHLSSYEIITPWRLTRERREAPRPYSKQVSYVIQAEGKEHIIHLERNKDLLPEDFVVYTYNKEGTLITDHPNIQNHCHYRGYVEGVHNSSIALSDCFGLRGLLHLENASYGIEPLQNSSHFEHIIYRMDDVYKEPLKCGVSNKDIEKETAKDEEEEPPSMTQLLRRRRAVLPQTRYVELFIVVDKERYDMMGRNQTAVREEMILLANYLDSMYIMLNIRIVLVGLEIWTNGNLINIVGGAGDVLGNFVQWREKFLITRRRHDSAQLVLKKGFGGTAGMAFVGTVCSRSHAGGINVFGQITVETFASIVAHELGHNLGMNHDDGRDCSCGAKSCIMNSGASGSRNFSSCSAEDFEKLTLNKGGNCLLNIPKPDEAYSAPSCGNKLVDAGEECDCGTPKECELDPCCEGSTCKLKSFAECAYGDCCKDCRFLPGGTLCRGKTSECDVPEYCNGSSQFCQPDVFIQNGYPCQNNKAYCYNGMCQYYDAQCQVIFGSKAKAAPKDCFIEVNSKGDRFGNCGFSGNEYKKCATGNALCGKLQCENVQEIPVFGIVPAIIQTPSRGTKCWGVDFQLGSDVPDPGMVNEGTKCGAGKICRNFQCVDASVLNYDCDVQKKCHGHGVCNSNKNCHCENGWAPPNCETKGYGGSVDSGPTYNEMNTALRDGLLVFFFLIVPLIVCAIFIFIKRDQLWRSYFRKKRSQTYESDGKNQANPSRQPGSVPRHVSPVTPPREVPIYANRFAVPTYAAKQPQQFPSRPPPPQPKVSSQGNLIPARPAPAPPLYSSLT

[2] = system: MCF7 cell lysate (cellular cathepsins D and E); assay: Inhibition of cellular cathepsins in MCF7 cell lysate; assay type: biochemical
TACE = TACE (Homo sapiens, UniProt P78536); assay: Protease inhibition screen and IC50 assay, TACE; assay type: biochemical; conditions: 10 μM, panel of 59 proteases
Sequence of TACE (P78536 215-824): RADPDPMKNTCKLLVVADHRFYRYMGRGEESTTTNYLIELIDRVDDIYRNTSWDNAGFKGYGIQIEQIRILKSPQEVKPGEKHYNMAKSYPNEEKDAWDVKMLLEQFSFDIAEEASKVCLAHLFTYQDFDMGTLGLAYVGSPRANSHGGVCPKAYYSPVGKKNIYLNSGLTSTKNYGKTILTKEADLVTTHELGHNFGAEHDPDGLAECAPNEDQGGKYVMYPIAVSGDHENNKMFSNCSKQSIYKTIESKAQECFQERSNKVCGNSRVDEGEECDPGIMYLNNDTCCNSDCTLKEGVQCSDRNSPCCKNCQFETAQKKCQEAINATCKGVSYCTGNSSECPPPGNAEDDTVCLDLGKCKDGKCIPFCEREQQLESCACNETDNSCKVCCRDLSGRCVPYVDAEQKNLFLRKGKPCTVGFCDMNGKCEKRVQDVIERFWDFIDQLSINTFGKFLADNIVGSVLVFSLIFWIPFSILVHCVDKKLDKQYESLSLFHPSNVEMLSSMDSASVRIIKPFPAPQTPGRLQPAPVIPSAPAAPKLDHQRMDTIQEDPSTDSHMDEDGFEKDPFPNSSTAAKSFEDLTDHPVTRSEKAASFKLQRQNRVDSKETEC

[3] = system: human peripheral blood mononuclear cells (CD3+ T cells); assay: T cell proliferation in PBMCs in response to exogenous antigen; assay type: cell-based
How it was run: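 Human PBMCs were isolated from buffy coats by Ficoll-Hypaque density gradient centrifugation, washed in PBS, and checked for viability by trypan blue. They were cultured in RPMI 1640 with 2 mM L-glutamine, penicillin/streptomycin and 10% FBS, with test compound at various concentrations. Cells were antibody-stained for 30 min at 4 °C, then permeabilised for intracellular staining and fixed in 2% paraformaldehyde. Lymphocytes were gated by forward/side scatter, with 50,000 cells per sample and isotype controls.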

[4] = system: monocyte derived dendritic cells and CD4+ T cells (autologous); assay: Autologous mixed lymphocyte reaction; assay type: cell-based, human; conditions: autologous MLR
[5] = Solubility in DMSO for dilution series; assay type: physicochemical
Cathepsin E = molecular target: T3, Cathepsin E (Homo sapiens, UniProt P14091); assay: Protease inhibition screen and IC50 assay, cathepsin E; assay type: biochemical; conditions: result in words
T3 sequence (P14091 54-396): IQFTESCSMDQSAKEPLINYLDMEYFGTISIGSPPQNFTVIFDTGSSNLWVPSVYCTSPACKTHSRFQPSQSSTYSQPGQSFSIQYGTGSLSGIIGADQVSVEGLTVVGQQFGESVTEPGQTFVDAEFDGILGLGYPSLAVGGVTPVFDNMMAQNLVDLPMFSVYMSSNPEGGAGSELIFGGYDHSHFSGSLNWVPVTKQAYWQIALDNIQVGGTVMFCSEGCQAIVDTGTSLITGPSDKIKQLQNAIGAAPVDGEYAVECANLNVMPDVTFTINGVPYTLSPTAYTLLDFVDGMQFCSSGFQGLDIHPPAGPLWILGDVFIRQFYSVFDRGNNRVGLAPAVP

SMILES: COC(=O)[C@@H]1CCCN1C(=O)[C@@H](Cc1ccccc1)N(C)C(=O)[C@H](C)NC(=O)[C@@H](NC(=O)C[C@H](O)[C@H](CC(C)C)NC(=O)[C@H](CC(N)=O)NC(=O)[C@H](CC(C)C)NC(=O)[C@H](OC(=O)[C@@H](OC(=O)[C@H](C(C)C)N(C)C)C(C)C)C(C)C)[C@@H](C)O [Compound 1, grassystatin A] (NMe2Val-[Hiv][dHiv]LN[Sta]TA[dNMeF]P-OMe)
inhibitory activity in protease screen (ADAM10): compromised activities
IFN-γ production [1]: significant downregulation
IL-17 production [1]: significant downregulation
inhibitory activity in protease screen (ADAM9): compromised activities
decrease in potency compared to purified cathepsin E ([2]; MCF7 lysate): 564 fold
difference in IC50 compared to pepstatin A ([2]; MCF7 lysate): 100 fold
IC50 ([2]; read-out: apparent IC50, MCF7 lysate treated directly): ~500 nM
inhibitory activity in protease screen (TACE): compromised activities
T cell proliferation in response to exogenous antigen (TTc) ([3]; 10 μM, CD3+ lymphocytes): significantly reduce
T cell viability ([3]; same experiment, data not shown): unaffected
interferon-γ (IFN-γ) in response to antigen presentation [4]: inhibit upregulation
interleukin-17 (IL-17) in response to antigen presentation [4]: inhibit upregulation
T cell proliferation ([4]; TTc + PMA, 5 days): reduce T cell proliferation in a dose dependent manner

SMILES: CC[C@H](C)[C@H](NC(=O)C[C@H](O)[C@H](CC(C)C)NC(=O)[C@H](CCC(N)=O)N(C)C(=O)[C@H](CC(C)C)NC(=O)[C@H](O)[C@@H](C)CC)C(=O)NCC(=O)N(C)[C@H](Cc1ccccc1)C(=O)N1CCC[C@H]1C(=O)OC [Compound 3, grassystatin C] ({Hmp(2R,3S)}-L[NMeQ][Sta]IG[dNMeF]P-OMe)
solubility in DMSO [5]: insoluble in DMSO

discrimination between cathepsins D and E (Cathepsin E): did not discriminate
SMILES: CC(C)CC(=O)N[C@H](C(=O)N[C@H](C(=O)N[C@@H](CC(C)C)[C@@H](O)CC(=O)N[C@@H](C)C(=O)N[C@@H](CC(C)C)[C@@H](O)CC(=O)O)C(C)C)C(C)C [Pepstatin A, pepstatin A] (Isovaleryl-VV[Sta]A[Sta]-OH)
